Assay results as given in ChEMBL document CHEMBL1800050, “A new class of phenazines with activity against a chloroquine resistant Plasmodium falciparum strain and antimicrobial activity” (J Med Chem, 2011).
pIC50: −log10 of the molar value. Calls of active or inactive are those of the source. No cut-off for these calls is given here.

How the values were obtained:
[1] = tested on: Plasmodium falciparum; assay: Antimalarial activity against chloroquine-sensitive Plasmodium falciparum NF54 infected in human erythrocytes assessed as reduction of parasitemia level at 10 uM after 1 day by Geimsa staining based light microscopic analysis (reference value: 0.97 +/- 0.1%); format: functional; parameters: scale not given: the % may be the effect or the level left
[2] = tested on: Plasmodium falciparum; assay: Antimalarial activity against chloroquine-sensitive Plasmodium falciparum NF54 infected in human erythrocytes assessed as inhibition of parasite growth after 72 hrs by Geimsa staining based light microscopic analysis; format: functional, organism-based; details: NF54, 72 h
[3] = tested on: Plasmodium falciparum; assay: Antimalarial activity against chloroquine-sensitive Plasmodium falciparum NF54 infected in human erythrocytes assessed as reduction of parasitemia level at 10 uM after 4 days by Geimsa staining based light microscopic analysis (reference value: 2.73 +/- 0.16%); format: functional; parameters: scale not given: the % may be the effect or the level left
[4] = tested on: Plasmodium falciparum; assay: Antimalarial activity against chloroquine-sensitive Plasmodium falciparum NF54 infected in human erythrocytes assessed as reduction of parasitemia level at 10 uM after 2 days by Geimsa staining based light microscopic analysis (reference value: 1.21 +/- 0.12%); format: functional; parameters: scale not given: the % may be the effect or the level left
[5] = tested on: Plasmodium falciparum; assay: Antimalarial activity against chloroquine-sensitive Plasmodium falciparum NF54 infected in human erythrocytes assessed as reduction of parasitemia level at 10 uM after 3 days by Geimsa staining based light microscopic analysis (reference value: 2.55 +/- 0.21%); format: functional; parameters: scale not given: the % may be the effect or the level left
[6] = tested on: Plasmodium berghei; assay: Antimalarial activity against […] Plasmodium berghei ANKA infected in C57BL/6 mouse assessed as clearance of parasite from blood of mouse at 80 mg/kg, ip administered 3 to 9 days post infection by Geimsa staining based microscopic analysis; format: functional, organism-based; parameters: dose 80 mg/kg
How it was run: (§1)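 Infected C57BL/6 mice were followed over time for blood parasitemia and for survival, with a chloroquine-treated group as reference. Death from cerebral malaria and later death from anemia were recorded separately.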

[7] = tested on: Plasmodium berghei; assay: Antimalarial activity against […] Plasmodium berghei ANKA infected in C57BL/6 mouse assessed as protection against cerebral malaria at 80 mg/kg, ip administered 3 to 9 days post infection by Geimsa staining based microscopic analysis; format: functional, organism-based; parameters: dose 80 mg/kg; how it was run: as §1
[8] = tested on: Plasmodium falciparum; assay: Antimalarial activity against chloroquine-sensitive Plasmodium falciparum NF54 infected in human erythrocytes assessed as reduction of parasitemia level at 20 uM after 4 days by Geimsa staining based light microscopic analysis (reference value: 2.73 +/- 0.16%); format: functional; parameters: scale not given: the % may be the effect or the level left
[9] = tested on: Plasmodium falciparum; assay: Antimalarial activity against chloroquine-sensitive Plasmodium falciparum NF54 infected in human erythrocytes assessed as reduction of parasitemia level at 20 uM after 1 day by Geimsa staining based light microscopic analysis (reference value: 0.97 +/- 0.1%); format: functional; parameters: scale not given: the % may be the effect or the level left
[10] = tested on: Plasmodium falciparum; assay: Antimalarial activity against chloroquine-sensitive Plasmodium falciparum NF54 infected in human erythrocytes assessed as reduction of parasitemia level at 20 uM after 3 days by Geimsa staining based light microscopic analysis (reference value: 2.55 +/- 0.21%); format: functional; parameters: scale not given: the % may be the effect or the level left
[11] = tested on: Mus musculus; assay: Toxicity in […] Plasmodium berghei ANKA infected C57BL/6 mouse assessed as mortality with anemia at 80 mg/kg, ip administered 3 to 9 days post infection measured on day 10; format: organism-based; parameters: dose 80 mg/kg, route intraperitoneal; details: in vivo; how it was run: as §1
[12] = tested on: Plasmodium falciparum; assay: Antimalarial activity against chloroquine-sensitive Plasmodium falciparum NF54 infected in human erythrocytes assessed as reduction of parasitemia level at 20 uM after 2 days by Geimsa staining based light microscopic analysis (reference value: 1.21 +/- 0.12%); format: functional; parameters: scale not given: the % may be the effect or the level left
[13] = tested on: Plasmodium berghei; assay: Antimalarial activity against […] Plasmodium berghei ANKA infected in C57BL/6 mouse assessed as clearance of parasite from blood of mouse at 150 mg/kg, ip administered 3 to 9 days post infection measured on day 5 to 7 by Geimsa staining based microscopic analysis; format: functional, organism-based; parameters: dose 150 mg/kg; how it was run: as §1
[14] = tested on: Plasmodium falciparum; assay: Antimalarial activity against chloroquine-sensitive Plasmodium falciparum NF54 infected in human erythrocytes assessed as inhibition of parasite growth at 2.5 to 10 uM after 72 hrs by Geimsa staining based light microscopic analysis; format: functional, organism-based
[15] = tested on: Plasmodium falciparum; assay: Antimalarial activity against chloroquine-sensitive Plasmodium falciparum NF54 infected in human erythrocytes assessed as reduction of parasitemia level at 3 uM after 3 days by Geimsa staining based light microscopic analysis (reference value: 2.55 +/- 0.21%); format: functional; parameters: scale not given: the % may be the effect or the level left
[16] = tested on: Plasmodium falciparum; assay: Antimalarial activity against chloroquine-sensitive Plasmodium falciparum NF54 infected in human erythrocytes assessed as reduction of parasitemia level at 3 uM after 2 days by Geimsa staining based light microscopic analysis (reference value: 1.21 +/- 0.12%); format: functional; parameters: scale not given: the % may be the effect or the level left
[17] = tested on: Plasmodium falciparum; assay: Antimalarial activity against chloroquine-sensitive Plasmodium falciparum NF54 infected in human erythrocytes assessed as reduction of parasitemia level at 3 uM after 4 days by Geimsa staining based light microscopic analysis (reference value: 2.73 +/- 0.16%); format: functional; parameters: scale not given: the % may be the effect or the level left
[18] = tested on: Plasmodium falciparum; assay: Antimalarial activity against chloroquine-sensitive Plasmodium falciparum NF54 infected in human erythrocytes assessed as reduction of parasitemia level at 3 uM after 1 day by Geimsa staining based light microscopic analysis (reference value: 0.97 +/- 0.1%); format: functional; parameters: scale not given: the % may be the effect or the level left
[19] = tested on: Plasmodium falciparum; assay: Antimalarial activity against chloroquine-sensitive Plasmodium falciparum NF54 infected in human erythrocytes assessed as reduction of parasitemia level at 0.032 uM after 4 days by Geimsa staining based light microscopic analysis (reference value: 2.73 +/- 0.16%); format: functional; parameters: scale not given: the % may be the effect or the level left
[20] = tested on: Plasmodium berghei; assay: Antimalarial activity against […] Plasmodium berghei ANKA infected in C57BL/6 mouse assessed as clearance of parasite from blood of mouse at 25 mg/kg, ip administered 3 to 9 days post infection by Geimsa staining based microscopic analysis; format: functional, organism-based; parameters: dose 25 mg/kg; how it was run: as §1
[21] = tested on: Plasmodium falciparum; assay: Antimalarial activity against chloroquine-sensitive Plasmodium falciparum NF54 infected in human erythrocytes assessed as reduction of parasitemia level at 0.032 uM after 1 day by Geimsa staining based light microscopic analysis (reference value: 0.97 +/- 0.1%); format: functional; parameters: scale not given: the % may be the effect or the level left
[22] = tested on: Plasmodium falciparum; assay: Antimalarial activity against chloroquine-sensitive Plasmodium falciparum NF54 infected in human erythrocytes assessed as reduction of parasitemia level at 0.032 uM after 2 days by Geimsa staining based light microscopic analysis (reference value: 1.21 +/- 0.12%); format: functional; parameters: scale not given: the % may be the effect or the level left
[23] = tested on: Plasmodium falciparum; assay: Antimalarial activity against chloroquine-sensitive Plasmodium falciparum NF54 infected in human erythrocytes assessed as reduction of parasitemia level at 0.032 uM after 3 days by Geimsa staining based light microscopic analysis (reference value: 2.55 +/- 0.21%); format: functional; parameters: scale not given: the % may be the effect or the level left
[24] = tested on: Plasmodium berghei; assay: Antimalarial activity against […] Plasmodium berghei ANKA infected in C57BL/6 mouse assessed as clearance of parasite from blood of mouse at 100 mg/kg, ip administered 3 to 9 days post infection by Geimsa staining based microscopic analysis; format: functional, organism-based; parameters: dose 100 mg/kg; how it was run: as §1
[25] = tested on: Plasmodium berghei; assay: Antimalarial activity against […] Plasmodium berghei ANKA infected in C57BL/6 mouse assessed as protection against cerebral malaria at 100 mg/kg, ip administered 3 to 9 days post infection by Geimsa staining based microscopic analysis; format: functional, organism-based; parameters: dose 100 mg/kg; how it was run: as §1
[26] = tested on: Mus musculus; assay: Toxicity in […] Plasmodium berghei ANKA infected C57BL/6 mouse assessed as mortality with anemia at 100 mg/kg, ip administered 3 to 9 days post infection measured on day 10; format: organism-based; parameters: dose 100 mg/kg, route intraperitoneal; details: in vivo; how it was run: as §1

`O/N=C1/C=C(c2c(O)ccc3ccccc23)c2ccccc2/C1=N/O` gave an Activity [1] of 0.94%, a pIC50 [2] of 5.43 and an Activity [3] of 0%. For the same molecule, the Activity [4] was 0.2% and the Activity [5] was 0.04%.
With `Oc1ccc2ccccc2c1-c1cc2nc3ccccc3nc2c2ccccc12` the Activity [6] was “inactive”, the Activity [7] was “Active” and the Activity [8] was 0%. For the same molecule, the Activity [9] was 0.23%, the Activity [10] was 0.02% and the Activity [11] was “Toxic”. It also gave an Activity [12] of 0.07% and a pIC50 [2] of 5.39.
`Oc1ccc2cc(Br)ccc2c1-c1cc2nc3ccccc3nc2c2ccc(Br)cc12` showed an Activity [1] of 0.14%, a pIC50 [2] of 6.19 and an Activity [3] of 0%. For the same molecule, the Activity [4] was 0.01%, the Activity [13] was “Active” and the Activity [5] was 0%.
With `Oc1ccc2ccccc2c1-c1cc2c(c3ccccc13)=NC1(CCCCC1)N=2` the inhibition [14] was “inactive”.
In the case of `Nc1nnc2cc(-c3c(O)ccc4ccccc34)c3ccccc3c2n1`, the inhibition [14] was “inactive”.
`Oc1c(-c2cc3nc4cc(Cl)c(Cl)cc4nc3c3ccccc23)ccc2ccccc12` was tested, and the Activity [15] was 0%, the Activity [16] was 0.15% and the Activity [17] was 0%. For the same molecule, the Activity [18] was 0.17% and the pIC50 [2] was 6.29.
With `CCN(CC)CCCC(C)Nc1ccnc2cc(Cl)ccc12` (stereo not drawn) [CHLOROQUINE] the Activity [19] was 0%, the Activity [20] was “inactive” and the Activity [21] was 0.06%. It also gave an Activity [22] of 0% and an Activity [23] of 0%.
With `Oc1ccc2ccccc2c1-c1cc2nc3cc(Cl)c(Cl)cc3nc2c2ccccc12` the Activity [8] was 0%, the Activity [24] was “inactive” and the Activity [25] was “Active”. For the same molecule, the Activity [9] was 0.14%, the Activity [10] was 0% and the Activity [26] was “Toxic”. For the same molecule, the Activity [12] was 0.01% and the pIC50 [2] was 5.30.
`Oc1ccc2ccccc2c1-c1cc2nc3c(O)nc(S)nc3nc2c2ccccc12` was tested, and the inhibition [14] was “inactive”.
With `O=C(O)c1cnc2cc(-c3ccc4ccccc4c3O)c3ccccc3c2n1` the inhibition [14] was “inactive”.
`Oc1c(-c2cc3nc4c(O)nc(S)nc4nc3c3ccccc23)ccc2ccccc12` was tested, and the inhibition [14] was “inactive”.
In the case of `O=C1C=C(c2ccc3ccccc3c2O)c2ccccc2C1=O`, the inhibition [14] was “inactive”.
In the case of `O=C(O)c1cnc2cc(-c3c(O)ccc4ccccc34)c3ccccc3c2n1`, the inhibition [14] was “inactive”.
`Oc1c(-c2cc3nc4ncccc4nc3c3ccccc23)ccc2ccccc12` was tested, and the inhibition [14] was “inactive”.
In the case of `Oc1ccc2ccccc2c1-c1cc2nc3ncccc3nc2c2ccccc12`, the Activity [8] was 0%, the Activity [24] was “inactive” and the Activity [25] was “Active”. For the same molecule, the Activity [9] was 0.04%, the Activity [10] was 0% and the Activity [26] was “Toxic”. It also gave an Activity [12] of 0% and a pIC50 [2] of 5.28.
Work on `Oc1c(-c2cc3nc4ccccc4nc3c3ccccc23)ccc2ccccc12` yielded an Activity [15] of 0.02%, an Activity [16] of 0.11% and an Activity [17] of 0%. For the same molecule, the Activity [18] was 0.27% and the pIC50 [2] was 6.06.
